Measured values taken from ChEMBL document CHEMBL1128264, “Second-generation leukotriene B4 receptor antagonists related to SC-41930: heterocyclic replacement of the methyl ketone pharmacophore” (J Med Chem, 1995).
Values belong to the compound of their own block, whether it stands above or below them.

Legend:
Homo sapiens [1] = organism: Homo sapiens; test: Tested for the ability to inhibit Leukotriene B4 (LTB4) induced degranulation.; type: functional, organism-based
In short: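 Human neutrophils (3 × 10⁶ in 1 mL HBSS) pretreated with 5 μg cytochalasin B for 5 min at 37 °C, then with test compound for 7 min, then stimulated with 5 × 10⁻⁸ M LTB₄ for 2 min. MPO in pellet and supernatant read spectrophotometrically (o-dianisidine/peroxide). Release is expressed as percent of total MPO after subtracting basal.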

Leukotriene B4 receptor = Leukotriene B4 receptor (Homo sapiens, UniProt Q9NPC1+Q15722); test: Inhibition of Leukotriene B4 (LTB4) induced chemotaxis.; type: functional
[2] = target: T1, Leukotriene B4 receptor 1 (Homo sapiens, UniProt Q15722); test: Binding affinity for Leukotriene B4 (LTB4) receptor
In short: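 Human blood neutrophils (dextran sedimentation, Ficoll-paque, hypotonic lysis without BSA), 4 × 10⁶ cells with 0.6 nM [³H]LTB₄ ± test compound in 1 mL HBSS, 0 °C for 45 min; 30 μM NDGA present in some assays. Glass-fibre filtration with ice-cold HBSS washes.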

[3] = target: T1, Leukotriene B4 receptor 1; test: Binding affinity towards Leukotriene B4 (LTB4) Receptor. Experiment conducted in the absence of NDGA.
In short: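 Human neutrophils isolated with dextran sedimentation, Ficoll-paque and BSA-free hypotonic lysis. 4 × 10⁶ cells incubated with 0.6 nM [³H]LTB₄ ± test compound in 1 mL HBSS at 0 °C for 45 min, no NDGA. Bound ligand separated by glass-fibre filtration. Specific binding is total minus binding not displaced by 0.1 μM unlabeled LTB₄.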

Homo sapiens [4] = organism: Homo sapiens; test: Tested for the ability to inhibit Leukotriene B4 (LTB4) induced chemotaxis. Test compound added to upper and lower wells.; type: functional, organism-based
In short: (§1)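 Test compound is placed in both upper and lower wells. After 90 min at 37 °C, migrated cells in the lower well are Coulter-counted. Inhibition is computed after subtracting the HBSS random-migration mean.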

Homo sapiens [5] = organism: Homo sapiens; test: Inhibition of 12-(R)-hydroxyeicosatetraenoic acid (HETE)-induced chemotaxis; type: functional, organism-based
Mus musculus [6] = test: In vivo murine (intracolonic) SCOA-induced colitis activity of the compound.; type: functional
In short: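 Mouse colitis induced under light anesthesia by a single intrarectal enema of 3% acetic acid. Test compound given intrarectally 1 h before and 1 h after instillation. Colonic MPO assessed at 24 h. ED50 is in mg/kg.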

Canis lupus familiaris [7] = test: In vivo activity for oral administration using LTB4-induced canine intradermal chemotaxis assay.
Cavia porcellus [8] = test: In vivo […] (oral) SCOA-induced colitis activity of the compound.; type: functional
In short: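 Guinea pig colitis induced under light anesthesia by a single intrarectal enema of 4% acetic acid. Oral dosing 30 min before induction. Colonic MPO activity measured after 24 h. ED50 is in mg/kg.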

Homo sapiens [9] = organism: Homo sapiens; test: Inhibition of fMLP-induced degranulation in the PMN degranulation assay; type: functional, organism-based
Homo sapiens [10] = organism: Homo sapiens; test: Tested for the ability to inhibit Leukotriene B4 (LTB4) induced chemotaxis. (Test compound added to upper and lower wells.); type: functional, organism-based; in short: as §1
Homo sapiens [11] = organism: Homo sapiens; test: Inhibition of fMLP-induced chemotaxis; type: functional, organism-based
Cavia porcellus [12] = test: In vivo activity for topical application using LTB4-induced […] intradermal chemotaxis assay.; type: functional
HL-60 [13] = test: Inhibitory activity against PGE-2 production in HL60s.; type: functional, cell-based; conditions: Homo sapiens
Homo sapiens [14] = organism: Homo sapiens; test: Inhibitory activity against LTB4 production in PMNs.; type: functional, organism-based
HL-60 [15] = test: Inhibitory activity against LTB4 production in HL60s.; type: functional, cell-based; conditions: Homo sapiens
Mus musculus [16] = test: In vivo murine epidermal inflammation for topical application.; type: functional
In short: (§2)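 PMA (25 μg) in acetone applied to the dorsal surface of one mouse ear, with vehicle on the other ear. Test compound applied topically with the PMA in acetone. At 18 h, ears were removed and weighed. Edema is weight gain versus the contralateral ear, and MPO was also assayed. ED50 is in mg.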

Homo sapiens [17] = organism: Homo sapiens; test: Potency against LTB4-induced eosinophil chemotaxis.; type: functional, organism-based
Canis lupus familiaris [18] = test: In vivo activity for intravenous administration using LTB4-induced canine intradermal chemotaxis assay.
Homo sapiens [19] = organism: Homo sapiens; test: Inhibitory activity against HETE-induced chemotaxis; type: functional, organism-based
Homo sapiens [20] = organism: Homo sapiens; test: Potency against LTB4 binding to its receptor on eosinophils.; type: functional, organism-based
Mus musculus [21] = test: Compound measured by topical application using Murine epidermal inflammation assay; type: functional; in short: as §2
Cavia porcellus [22] = test: In vivo guinea pig (oral) SCOA-induced colitis activity of the compound.
Cavia porcellus [23] = test: In vivo activity for intravenous administration using LTB4-induced guinea pig intradermal chemotaxis assay.
Homo sapiens [24] = organism: Homo sapiens; test: Tested for the ability to inhibit Leukotriene B4 (LTB4) induced chemotaxis. (Test compound added to upper and lower wells); type: functional, organism-based; in short: as §1
Cavia porcellus [25] = test: In vivo activity for oral administration using LTB4-induced guinea pig intradermal chemotaxis assay.

T1 sequence (Q15722 whole entry): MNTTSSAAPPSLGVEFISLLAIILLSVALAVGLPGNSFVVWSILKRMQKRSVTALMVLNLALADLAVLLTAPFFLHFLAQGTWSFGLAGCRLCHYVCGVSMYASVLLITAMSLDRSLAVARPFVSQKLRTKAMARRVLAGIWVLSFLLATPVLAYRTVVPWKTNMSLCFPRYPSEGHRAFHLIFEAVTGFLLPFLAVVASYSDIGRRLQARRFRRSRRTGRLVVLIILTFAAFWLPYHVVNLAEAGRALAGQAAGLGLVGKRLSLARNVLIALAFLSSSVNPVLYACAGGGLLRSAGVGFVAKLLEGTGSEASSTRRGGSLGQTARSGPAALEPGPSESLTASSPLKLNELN

SMILES: CCCc1c(OCCCOc2ccc(C(N)=O)c(OC)c2CCC)ccc2c1OC(C(=O)O)CC2 (stereo not given)
- IC50 (Homo sapiens [1]; Homo sapiens): 920 nM
- IC50 (Leukotriene B4 receptor): 350 nM
- IC50 [2]: 140 nM

SMILES: CCCc1c(OCCCOc2ccc(-c3csc(N)n3)c(OC)c2CCC)ccc2c1OC(C(=O)O)CC2 (stereo not given)
- IC50 (Leukotriene B4 receptor): 1500 nM
- IC50 [2]: 320 nM

SMILES: CCCc1c(OCCCOc2ccc(-c3csc(SCc4ccccc4)n3)c(OC)c2CCC)ccc2c1OC(C(=O)O)CC2 (stereo not given)
- IC50 (Leukotriene B4 receptor): > 10000 nM
- IC50 [2]: 5800 nM

SMILES: CCCc1c(OCCCOc2ccc(-c3coc(C)n3)c(OC)c2CCC)ccc2c1OC(C(=O)O)CC2 (stereo not given)
- IC50 (Leukotriene B4 receptor): > 10000 nM
- IC50 [2]: 1100 nM

SMILES: CCCc1c(OCCCOc2ccc(-c3cc[nH]n3)c(OC)c2CCC)ccc2c1OC(C(=O)O)CC2 (stereo not given)
- IC50 (Leukotriene B4 receptor): 1200 nM
- IC50 [2]: 610 nM

SMILES: CCCc1c(OCCCOc2ccc(-c3csc(S)n3)c(OC)c2CCC)ccc2c1OC(C(=O)O)CC2 (stereo not given)
- IC50 (Homo sapiens [1]; Homo sapiens): 1200 nM
- IC50 (Leukotriene B4 receptor): 520 nM
- IC50 [2]: 890 nM

SMILES: CCCc1c(OCCCOc2ccc(-c3csc(OC)n3)c(OC)c2CCC)ccc2c1OC(C(=O)O)CC2 (stereo not given)
- IC50 (Leukotriene B4 receptor): > 10000 nM
- IC50 [2]: 1150 nM

SMILES: CCCc1c(OCCCOc2ccc(-c3csc(SC)n3)c(OC)c2CCC)ccc2c1OC(C(=O)O)CC2 (stereo not given)
- IC50 (Leukotriene B4 receptor): 18600 nM
- IC50 [2]: 2800 nM

SMILES: CCCc1c(OCCCOc2ccc(-c3ccno3)c(OC)c2CCC)ccc2c1OC(C(=O)O)CC2 (stereo not given)
- IC50 (Leukotriene B4 receptor): 1600 nM
- IC50 [2]: 770 nM

SMILES: CCCc1c(OCCCOc2ccc(-c3c[nH]nn3)c(OC)c2CCC)ccc2c1OC(C(=O)O)CC2 (stereo not given)
- IC50 [3]: 5.2 nM
- IC50 (Homo sapiens [4]): 88 nM
- IC50 (Homo sapiens [1]; Homo sapiens): 130 nM

SMILES: CCCc1c(OCCCOc2ccc(-c3c[nH]c(SCc4ccccc4)n3)c(OC)c2CCC)ccc2c1OC(C(=O)O)CC2 (stereo not given)
- IC50 [3]: 750 nM
- IC50 (Homo sapiens [4]): 430 nM

SMILES: CCCc1c(OCCCOc2ccc(C(C)=O)c(OC)c2CCC)ccc2c1OC(C(=O)O)CC2 (stereo not given) [SC-41390]
- ED50 (Cavia porcellus [22]): 20 mg/kg
- ED50 (Mus musculus [6]; Mus musculus, read-out: ED50): 28 mg/kg
- ED50 (Cavia porcellus [23]): 0.5 mg/kg
- IC50 (Homo sapiens [1]; Homo sapiens): 920 nM
- IC50 (Homo sapiens [24]): 832 nM
- ED50 (Cavia porcellus [25]): 1.7 mg/kg
- ED50 (Cavia porcellus [12]): 340 ng

The next lines start with results.

- IC50 (Homo sapiens [1]; Homo sapiens): 230 nM
- IC50 (Leukotriene B4 receptor): 430 nM
- IC50 [2]: 100 nM
SMILES: CCCc1c(OCCCOc2ccc(-c3cocn3)c(OC)c2CCC)ccc2c1OC(C(=O)O)CC2 (stereo not given)

- IC50 (Homo sapiens [1]; Homo sapiens): 90 nM
- IC50 (Leukotriene B4 receptor): 287 nM
- IC50 [2]: 93 nM
SMILES: CCCc1c(OCCCOc2ccc(-c3cscn3)c(OC)c2CCC)ccc2c1OC(C(=O)O)CC2 (stereo not given)

- IC50 [3]: 12.3 nM
- IC50 (Homo sapiens [4]): 49 nM
- IC50 (Homo sapiens [1]; Homo sapiens): 7 nM
SMILES: CCCc1c(OCCCOc2ccc(-c3cscn3)c(OC)c2CC2CC2)ccc2c1OC(CCC(=O)O)CC2 (stereo not given)

- IC50 (Leukotriene B4 receptor): 1200 nM
- IC50 [2]: 520 nM
SMILES: CCCc1c(OCCCOc2ccc(-c3c[nH]cn3)c(OC)c2CCC)ccc2c1OC(C(=O)O)CC2 (stereo not given)

- IC50 (Homo sapiens [1]; Homo sapiens): 23 nM
- IC50 (Leukotriene B4 receptor): 110 nM
- IC50 [2]: 25 nM
SMILES: C=CCc1c(OCCCOc2ccc3c(c2CCC)OC(C(=O)O)CC3)ccc(-c2cscn2)c1OC (stereo not given)

- IC50 [3]: 15.5 nM
- IC50 (Homo sapiens [4]): 360 nM
- IC50 (Homo sapiens [1]; Homo sapiens): 220 nM
SMILES: CCCc1c(OCCCOc2ccc(-c3cscn3)c(OC)c2CC2CC2)cccc1OCC(=O)O

- IC50 (Homo sapiens [1]; Homo sapiens): 70 nM
- IC50 (Leukotriene B4 receptor): 1540 nM
- IC50 [2]: 26 nM
SMILES: CCCc1c(OCCCOc2ccc(-c3cscn3)c(OC)c2CCC)ccc2c1OC(CCC(=O)O)CC2 (stereo not given)

- IC50 (Homo sapiens [5]): 106 nM
- IC50 (Homo sapiens [9]): 5900 nM
- IC50 (Homo sapiens [10]; Homo sapiens): 67 nM
- IC50 (Homo sapiens [1]; Homo sapiens): 48 nM
- IC50 (Homo sapiens [11]): 1410 nM
SMILES: CCCc1c(OCCCOc2ccc(-c3cscn3)c(OC)c2CC2CC2)ccc2c1OC(C(=O)O)CC2 (racemic)
- ED50 (Mus musculus [6]; Mus musculus, read-out: ED50): 7.1 mg/kg
- ED50 (Canis lupus familiaris [7]): 0.2 mg/kg
- ED50 (Cavia porcellus [8]): 2.3 mg/kg
- ED50 (Cavia porcellus [12]): 18 ng

- IC50 (HL-60 [13]): 928 nM
- IC50 (Homo sapiens [14]): 520 nM
- IC50 (HL-60 [15]): 660 nM
- IC50 (Homo sapiens [17]): 9 nM
- IC50 (Homo sapiens [10]): 89 nM
- IC50 (Homo sapiens [1]): 57 nM
- IC50 (Homo sapiens [19]): 106 nM
- IC50 (Homo sapiens [20]): 2.6 nM
SMILES: CCCc1c(OCCCOc2ccc(-c3cscn3)c(OC)c2CC2CC2)ccc2c1OC(C(=O)O)CC2 (stereo in doubt; 35)
- ED50 (Mus musculus [6]): 12 mg/kg
- ED50 (Canis lupus familiaris [7]): 0.74 mg/kg
- ED50 (Mus musculus [16]): 0.8 mg
- ED50 (Cavia porcellus [8]): 3.4 mg/kg
- ED50 (Canis lupus familiaris [18]): 0.02 mg/kg
- ED50 (Cavia porcellus [12]): 70 ng

- IC50 (Homo sapiens [1]): 79 nM
SMILES: CCCc1c(OCCCOc2ccc(-c3cscn3)c(OC)c2CC2CC2)ccc2c1OC(C(=O)O)CC2 (stereo in doubt; -/-35)
- ED50 (Mus musculus [6]): 11.7 mg/kg
- ED50 (Cavia porcellus [8]): 5.9 mg/kg
- ED50 (Mus musculus [21]): 0.98 mg
- ED50 (Cavia porcellus [12]): 98 ng
